In ChEMBL document CHEMBL1821679, “Targeting the heat shock protein 90 dimer with dimeric inhibitors” (J Med Chem, 2011):
The source made the active and inactive calls. No cut-off for these calls is given here.

What was measured:
[1] = Antiproliferative activity against human PC3MM2 cells after 72 hrs by MTS/PMS assay; format: functional, cell-based; details: PC3MM2, 72 h
Summary of the method: (§1)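 Cells grown in medium with non-essential amino acids, 2 mM L-glutamine, streptomycin, penicillin and 10% FBS at 37 °C, 5% CO2; seeded 2000/well, attached overnight. Test agent added over a concentration range in DMSO (1% final), 72 h exposure. Viable cells counted by MTS/PMS read-out against 1% DMSO wells as 100% proliferation. IC50 taken as mean ± SD of at least two separate experiments, each in triplicate.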

[2] = target: T1, Heat shock protein HSP90 (Homo sapiens) (UniProt P07900+P08238); experiment: Inhibition of Hsp90 in human MCF7 cells assessed as induction of Her2 degradation at 0.5 fold IC50 after 24 hrs by Western blot method; format: cell-based
Summary of the method: (§2)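 MCF-7 cells treated 24 h with compound in DMSO (1% final); geldanamycin 500 nM served as positive control and DMSO as vehicle control. Cells harvested in cold PBS and lysed 1 h on ice in RIPA with 1 mM PMSF, 2 mM orthovanadate and protease inhibitors. Lysates clarified 14,000g, 15 min, 4 °C. Protein (20 µg, BCA) resolved under reducing conditions and blotted on PVDF for Her2, Raf and Akt, with actin as loading control. Detection by HRP secondary antibody and chemiluminescence.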

MCF7 = experiment: Antiproliferative activity against human MCF7 cells after 72 hrs by MTS/PMS assay; format: functional, cell-based; details: MCF7, 72 h; summary of the method: as §1
HT-29 = experiment: Antiproliferative activity against human HT-29 cells after 72 hrs by MTS/PMS assay; format: functional, cell-based; details: HT-29, 72 h; summary of the method: as §1
[3] = target: T1, Heat shock protein HSP90 (Homo sapiens); experiment: Inhibition of Hsp90 in human MCF7 cells assessed as induction of Akt degradation at 0.5 fold IC50 after 24 hrs by Western blot method; format: cell-based; summary of the method: as §2
[4] = target: T1, Heat shock protein HSP90 (Homo sapiens); experiment: Inhibition of Hsp90 in human MCF7 cells assessed as induction of Akt degradation at 5 fold IC50 after 24 hrs by Western blot method; format: cell-based; summary of the method: as §2
[5] = target: T1, Heat shock protein HSP90 (Homo sapiens); experiment: Inhibition of Hsp90 in human MCF7 cells assessed as induction of Her2 degradation at 5 fold IC50 after 24 hrs by Western blot method; format: cell-based; summary of the method: as §2
SK-BR-3 = experiment: Antiproliferative activity against human SKBR3 cells after 72 hrs by MTS/PMS assay; format: functional, cell-based; details: SK-BR-3, 72 h; summary of the method: as §1
[6] = target: T1, Heat shock protein HSP90 (Homo sapiens); experiment: Inhibition of Hsp90 in human MCF7 cells assessed as induction of Raf degradation at 5 fold IC50 after 24 hrs by Western blot method; format: cell-based; summary of the method: as §2
A549 = experiment: Antiproliferative activity against human A549 cells after 72 hrs by MTS/PMS assay; format: functional, cell-based; details: A549, 72 h; summary of the method: as §1
[7] = target: T1, Heat shock protein HSP90 (Homo sapiens); experiment: Inhibition of Hsp90 in human MCF7 cells assessed as induction of Raf degradation at 0.5 fold IC50 after 24 hrs by Western blot method; format: cell-based; summary of the method: as §2

Structure (SMILES)	IC50 [1]	inhibition [2]	IC50 (MCF7)	IC50 (HT-29)	inhibition [3]	inhibition [4]	inhibition [5]	IC50 (SK-BR-3)	inhibition [6]	IC50 (A549)	inhibition [7]
Cc1c(OC2CCN(C)CC2)ccc2cc(NC(=O)C/C=C/CC(=O)Nc3cc4ccc(OC5CCN(C)CC5)c(C)c4oc3=O)c(=O)oc12	7510 nM	Active	290 nM	7100 nM	Active	Active	Active	180 nM	Active	21500 nM	Active
Cc1c(OCCCN(C)C)ccc2cc(NC(=O)C/C=C/CC(=O)Nc3cc4ccc(OCCCN(C)C)c(C)c4oc3=O)c(=O)oc12	15200 nM	inactive	840 nM	12200 nM	inactive	inactive	inactive	460 nM	inactive	19400 nM	inactive
Cc1c(OC2CCN(C)CC2)ccc2cc(NC(=O)CC/C=C/CCC(=O)Nc3cc4ccc(OC5CCN(C)CC5)c(C)c4oc3=O)c(=O)oc12	4190 nM	Active	270 nM	50 nM	Active	Active	Active	150 nM	Active	5540 nM	Active
Cc1c(OC2CCN(C)CC2)ccc2cc(NC(=O)CCC/C=C/CCCC(=O)Nc3cc4ccc(OC5CCN(C)CC5)c(C)c4oc3=O)c(=O)oc12	440 nM	inactive	630 nM	240 nM	Active	Active	inactive	890 nM	Active	220 nM	Active
COc1ccc(C(=O)Nc2cc3ccc(O[C@@H]4OC(C)(C)[C@H](OC)[C@@H](O)[C@H]4O)c(C)c3oc2=O)cc1-c1cc(C(=O)Nc2cc3ccc(O[C@@H]4OC(C)(C)[C@H](OC)[C@@H](O)[C@H]4O)c(C)c3oc2=O)ccc1OC	36700 nM	Active	760 nM	36500 nM	Active	Active	Active	1160 nM	Active	35400 nM	Active
